Source: ChEMBL document CHEMBL4825692, “Benzofuranyl-2-imidazoles as imidazoline I2 receptor ligands for Alzheimer's disease” (Eur J Med Chem, 2021)

Legend:
Z-138 = assay: Cytotoxicity against human Z138 cells at 100 uM by real time IncuCyte proliferation assay; format: cell-based; settings: z-138, 100 µM
How it was run: (§1)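 Adherent lines (LN-229, Capan-1, HCT-116, NCI-H460) seeded at 500–1500 cells/well and treated after overnight attachment. Suspension lines (HL-60, K-562, Z-138, DND-41) seeded at 2500–5500 cells/well directly with compound. Highest concentration 100 μM; proliferation tracked by real-time IncuCyte imaging over 72 h at 37 °C.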

Rattus norvegicus = organism: Rattus norvegicus; assay: Displacement of [3H]idazoxan from imidazoline I2 receptor in rat brain cerebral cortex membrane assessed as occupancy at high affinity site measured after 30 mins by liquid scintillation counting spectrometry
Homo sapiens = organism: Homo sapiens; assay: Displacement of [3H]2-BFI from imidazoline I2 receptor in post-mortem human brain frontal cortex membrane assessed as occupancy at high affinity site measured after 45 mins by liquid scintillation counting spectrometry
LN-229 = assay: Cytotoxicity against human LN-229 cells at 100 uM by real time IncuCyte proliferation assay; format: cell-based; settings: ln-229, 100 µM; how it was run: as §1
HCT-116 = assay: Cytotoxicity against human HCT-116 cells at 100 uM by real time IncuCyte proliferation assay; format: cell-based; settings: hct-116, 100 µM; how it was run: as §1
[1] = Stability in human plasma assessed as compound remaining after 6 hrs; format: ADME, cell-free; settings: read-out: Stabilty
How it was run: (§2)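 Pooled human plasma from healthy donors, sampled at 0, 1, 2 and 6 h, reported as percentage of parent remaining.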

Cytochrome P450 1A2 = target: T1, Cytochrome P450 1A2 (Homo sapiens, UniProt P05177); assay: Inhibition of CYP1A2 (unknown origin) at 10 uM; format: ADME
T1 sequence (P05177 whole entry): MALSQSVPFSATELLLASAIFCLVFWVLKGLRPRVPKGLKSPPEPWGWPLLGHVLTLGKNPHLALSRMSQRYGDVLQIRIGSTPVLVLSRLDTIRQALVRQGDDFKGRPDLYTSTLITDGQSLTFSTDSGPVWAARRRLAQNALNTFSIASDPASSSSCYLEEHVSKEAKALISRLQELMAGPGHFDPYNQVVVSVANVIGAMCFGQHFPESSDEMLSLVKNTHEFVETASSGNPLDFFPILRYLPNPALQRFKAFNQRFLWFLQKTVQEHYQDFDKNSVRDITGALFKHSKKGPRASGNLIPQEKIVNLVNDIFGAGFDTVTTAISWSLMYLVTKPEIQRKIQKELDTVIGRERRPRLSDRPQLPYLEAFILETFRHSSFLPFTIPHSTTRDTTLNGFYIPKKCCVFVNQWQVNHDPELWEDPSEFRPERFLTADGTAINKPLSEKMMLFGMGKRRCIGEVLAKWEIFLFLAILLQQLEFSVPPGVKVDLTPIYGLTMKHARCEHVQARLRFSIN
How it was run: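 Recombinant human CYP1A2, CYP2C9, CYP2C19, CYP2D6 and CYP3A4 (7-BFC or DBF as probe) were tested with probe substances and fluorescent detection, with test compound at 10 μM.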

[2] = Solubility of the compound in 1% DMSO solution; format: physicochemical
[3] = Plasma protein binding in human assessed as unbound fraction; format: ADME, cell-free
Mus musculus = organism: Mus musculus; assay: Displacement of [3H]2-BFI from imidazoline I2 receptor in Swiss mouse brain cerebral cortex membrane assessed as occupancy at high affinity site measured after 45 mins by liquid scintillation counting spectrometry
[4] = Stability in human plasma assessed as compound remaining after 2 hrs; format: ADME, cell-free; settings: read-out: Stabilty; how it was run: as §2
[5] = AUC (0 to t) in CD-1 mouse at 10 mg/kg, po measured after 24 hrs by HPLC/UV-VS analysis; format: ADME, organism-based; parameters: route oral, time 24 hrs, dose 10 mg/kg; settings: in vivo
How it was run: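 Male CD1 mice; plasma concentration of drug at 15 min to 24 h after a single oral 10 mg/kg dose, measured by HPLC with UV at 290 nm (calibration 0,025-5 μg/mL, peak area ratio). Non-compartmental analysis of mean concentration–time curves: AUC by trapezoidal rule, Cmax read directly from the mean curve.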

Cl.c1ccc2oc(-c3ncc[nH]3)cc2c1
Activity (Z-138): Non-Toxic | Activity (Rattus norvegicus): 79% | Activity (Homo sapiens): 34% | Activity (LN-229): Non-Toxic | Activity (HCT-116): Non-Toxic | remaining at 6 h [1]: 57% | inhibition (INH) (Cytochrome P450 1A2): Not Active | solubility [2]: 52.5 µM | fraction unbound [3]: 0.071 | Activity (Mus musculus): 41% | remaining at 2 h [4]: 77% | AUC(0-t) at 24 h [5]: 2700 ng·h/mL
